Rev-RRE block: HIV Rev-RRE protein-RNA interaction inhibition. Rev peptide-RRE RNA binding, FRET. inhibition, % at 8 µM. actives 0.79% (n = 97,000). AID 704;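 active means inhibition above the screen-wide mean plus 3 SD, cut at about 35% in these data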;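 further: 0% = median DMSO wells and 100% = median Neomycin B control wells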
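Assay system: Labelled RRE RNA duplex and labelled Rev peptide | Times: 5 min preincubation and 15 min binding, 25 °C | Detection: FRET, ex 480 nm, em 540 and 671 nm | Evaluation: % inhibition of FRET ratio versus controls | Benchmarks: DMSO wells as 0% and neomycin B wells as 100% inhibition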
PTPN22 act: increases human PTPN22 phosphatase activity | recombinant LYP, DiFMUP fluorescence; 0 = plate median, 100 = signal doubled | actives 0.11% (n = 96,000) | activation, % at 2 µM;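 active means activation at 2 µM above a set limit, the mean plus 5 SD, cut at about 37% in these data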
EphB4 antag: EphB4-ephrin-B2 interaction antagonism. actives 0.15% (n = 97,000). inhibition, % at 7 µM. P54760. EphB4 LBD / TNYL-RAW-Alexa532 peptide, fluorescence polarization;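 active means inhibition above the screen-wide mean inhibition plus 3 SD, cut at about 15% in these data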;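 further: 0% = DMSO wells and 100% = excess unlabeled TNYL-RAW peptide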
Target sequence (P54760 whole entry, looked up, the tested form may be a part): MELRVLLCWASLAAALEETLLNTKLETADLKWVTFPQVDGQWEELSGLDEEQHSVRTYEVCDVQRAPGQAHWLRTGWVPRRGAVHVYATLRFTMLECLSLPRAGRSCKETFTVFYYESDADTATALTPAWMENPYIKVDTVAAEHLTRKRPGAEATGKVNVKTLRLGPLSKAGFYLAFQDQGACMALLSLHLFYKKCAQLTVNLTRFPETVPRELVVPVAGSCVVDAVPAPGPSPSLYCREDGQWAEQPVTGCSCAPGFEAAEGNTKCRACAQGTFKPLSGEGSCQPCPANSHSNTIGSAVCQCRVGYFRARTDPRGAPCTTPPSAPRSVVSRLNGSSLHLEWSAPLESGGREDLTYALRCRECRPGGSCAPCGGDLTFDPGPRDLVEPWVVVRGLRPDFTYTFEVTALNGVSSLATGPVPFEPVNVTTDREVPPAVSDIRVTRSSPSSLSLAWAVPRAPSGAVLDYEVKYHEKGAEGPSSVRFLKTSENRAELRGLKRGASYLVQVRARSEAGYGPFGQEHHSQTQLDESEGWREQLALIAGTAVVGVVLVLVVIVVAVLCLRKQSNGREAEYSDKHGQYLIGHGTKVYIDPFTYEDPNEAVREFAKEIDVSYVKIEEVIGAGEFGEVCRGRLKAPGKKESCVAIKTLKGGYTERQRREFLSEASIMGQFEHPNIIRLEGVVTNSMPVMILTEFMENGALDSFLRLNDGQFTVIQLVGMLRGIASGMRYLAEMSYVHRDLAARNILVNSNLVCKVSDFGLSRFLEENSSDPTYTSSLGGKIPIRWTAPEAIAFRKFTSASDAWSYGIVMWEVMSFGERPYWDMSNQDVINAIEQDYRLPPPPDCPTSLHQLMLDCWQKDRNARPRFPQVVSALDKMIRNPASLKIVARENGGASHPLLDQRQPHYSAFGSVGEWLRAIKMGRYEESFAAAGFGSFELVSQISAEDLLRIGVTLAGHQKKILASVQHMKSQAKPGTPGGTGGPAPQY
PTPN22 inh 2: blocks human PTPN22 phosphatase activity | Q9Y2R2 | recombinant LYP catalytic domain, DiFMUP fluorescence | inhibition, % at 2 µM | actives 0.21% (n = 96,000);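 active means inhibition at 2 µM at or above a set limit, the screen mean plus 3 SD, cut at about 24% in these data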;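 further: 0% = DMSO with enzyme and 100% = enzyme fully blocked by orthovanadate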
An asterisk follows results filed as active; x = no result shown; [ ] = another dose, or the depositor's remark. Most compounds without a hit are left out; they make up all but 1.3% or so of the library.

SMILES	Rev-RRE block	PTPN22 act	EphB4 antag	PTPN22 inh 2
Cc1cc(SCC(=O)c2cc3ccccc3o2)nc2ccccc12	46*	-14	-2	16
COc1ccc(C2=NN(C(=O)c3cccc([N+](=O)[O-])c3)C(c3cccc([N+](=O)[O-])c3)C2)cc1 (centres undefined)	4	-4	5	8
COc1ccc(-c2nn3c(-c4ccccc4)nnc3s2)cc1	-2	-2	5	2
COC(=O)C1=C(CSc2nc3c(cc2C#N)CN(C)CC3)OC(N)=C(C#N)C1c1ccc(F)cc1 (centres undefined)	65*	9	9	-8
COc1ccc(NCCNc2ccc(OC)cc2)cc1	-1	5	0	-8
CCCCN(C(=O)CSc1nnc(Nc2ccc(C)c(C)c2)s1)c1c(N)n(Cc2ccccc2)c(=O)[nH]c1=O	10	-25	0	26*
CC(C)OC(=O)CSc1nnc(-c2ccccc2)n1N	2	0	-3	4
O=C(O)c1ccccc1-c1ccc(/C=c2\sc3nc4cc(Br)cnc4n3c2=O)o1	99*[fluorescence artefact?]	-1	10	-1
CCC(C)Sc1nc2ccccc2c(=O)[nH]1 (centres undefined)	7	-4	5	4
CCOc1ccc(NC(=O)c2ccccc2OCC(=O)c2ccc(C)cc2)cc1	13	2	-2	-5
CCOC(=O)C1=C(O)/C(=C/c2cc(OC)c(OC)c(OC)c2)N=C1C	-3	-5	4	7
Cc1ccc(S(=O)(=O)N(CC(=O)NCCSCc2ccco2)c2cc(C)ccc2C)cc1	-2	9	-3	-3
Cc1cc2ccccc2n1CCNC(=O)C(C)Oc1ccccc1 (centres undefined)	6	-3	-3	0
CC(C)CCCC(C)NS(=O)(=O)Cc1ccccc1 (centres undefined)	1	1	-3	1
Cc1cccn2c(=O)c(C=Nc3ccccc3)c(NCc3ccco3)nc12	6	6	1	-10
CCN(CC)c1ccc(/C=c2/sc3nnc(-c4ccccc4C)n3c2=O)cc1	118*[fluorescence artefact?]	-7	-2	10
COc1ccc(/C=C2/SC(c3ccc(C)cc3)=NC2=O)cc1OC	114*[fluorescence artefact?]	1	-7	-4
O=c1c(-c2nnc(SCc3ccc(Cl)cc3Cl)o2)cccn1Cc1ccccc1	1	-23	7	25*
CCN1CCN(c2nc3ccccc3nc2C(C#N)S(=O)(=O)c2ccc(C)cc2)CC1 (centres undefined)	2	0	-7	-1
CC(=O)c1cc(NC(=O)c2ccc(Cl)cc2)c(=O)oc1/C=C/N(C)C	129*[fluorescence artefact?]	0	-1	-4
COc1cc(/C=C2\SC(c3ccc(C)cc3)=NC2=O)ccc1O	77*[fluorescence artefact?]	-1	-8	7
O=C1CC(=C2c3ccccc3-c3ccccc32)C(=O)N1CCCCN1CCN(c2ccccc2)CC1	1	-45	5	45*
Cc1cccn2c(N)c(-c3ccccc3)nc12	108*[fluorescence artefact?]	2	1	-4
CCOC(=O)C1=C(O)/C(=C/c2ccc(C)o2)SC1=NC(=O)c1ccccc1C	69*	-9	4	9
COc1ccc(C2C(C#N)=C(N)N(c3sc4c(c3C#N)CCCC4)C3=C2C(=O)CC(C)(C)C3)cc1OC (centres undefined)	5	-27	3	26*
SMILES	Rev-RRE block	PTPN22 act	EphB4 antag	PTPN22 inh 2
O=C(O)c1cc2c(ccc3ccccc32)o1	8	-4	0	1
Cc1cc(C)cc(-n2c3nc4ccccc4nc3c3c(=O)n(Cc4ccco4)cnc32)c1	2	-36	2	38*
O=C1NC(=S)N/C1=C\c1cccc([N+](=O)[O-])c1	1	0	-5	2
Cc1c(Cl)cccc1NC(=O)c1cccc(OC(F)F)c1	4	21	2	-26
CCn1cc(C(=O)NCc2ccc3c(c2)OCO3)c(=O)c2cc(F)c(N3CCN(C(=O)c4ccco4)CC3)cc21	-7	-2	2	1
Cc1cccc(OCC(=O)O/N=C(\N)Cc2ccc(Cl)cc2)c1	14	2	-7	-2
Cc1ccc(/C=c2/sc3nnc(-c4ccccc4Cl)n3c2=O)o1	4	2	2	-4
O=c1cc(C(F)(F)F)nc(-n2[nH]c3c(c2=O)CCCC3)[nH]1	67*	6	-4	-1
CN(C(=O)Nc1ccc(Cl)cc1Cl)[C@H]1c2cc(Br)ccc2OC[C@H]1CO	3	x	-4	x
CCOC(=O)CC(=O)CSc1nc(-c2cccnc2)ccc1C#N	88*[fluorescence artefact?]	-6	4	3
CCOC(=O)Cn1c(-c2ccccc2)nc2ccccc2c1=O	8	17	-1	-13
CCOCCCNc1nc2c(C)cccn2c(=O)c1/C=C1\SC(=S)N(CC(C)C)C1=O	44*	-3	-5	8
COCCn1c(C)cc(C(=O)COc2nc3ccccc3nc2C)c1C	7	1	20*	-3
Cc1ccc(/C=C2/NC(=O)N(Cc3ccccc3)C2=O)s1	50*	-8	2	12
COc1ccccc1CN=Cc1[nH]c2ccc(Br)c(Cl)c2c1O	87*[fluorescence artefact?]	10	-2	-8
Cc1ccc(S(=O)(=O)C2(C(=O)Nc3cccnc3)CC2)cc1	9	1	-2	-2
N#Cc1cccc(NC(=O)CSc2ccc3c4c(cccc24)C(=O)c2ccccc2-3)c1	115*[fluorescence artefact?]	-9	9	11
O=C(N/C(=C/c1ccco1)C(=O)N1CCCCC1)c1cccs1	1	-13	7	16
Cc1ccc2nc(N3CCN(S(=O)(=O)c4ccc5c(c4)OCCO5)CC3)c(C#N)cc2c1	9	-12	-4	16
COc1ccccc1-n1c(SCC(=O)NC(C)(C)C)nc(O)cc1=O	2	15	-12	-18
CCOC(=O)c1c(C)nc2c(c1-c1ccc(OC)c(OC)c1)C(=O)c1ccccc1-2	6	-2	-3	1
CCCOc1ccc(-c2nnn(CC(=O)c3ccc4c(c3)OCCO4)n2)cc1	13	4	-2	-5
CC(C)(C)NC(=O)COC(=O)/C=C/c1ccccc1[N+](=O)[O-]	1	4	-1	-4
CCOc1cc(C2C(C#N)=C(N)OC(C)=C2C(C)=O)cc(Br)c1O (centres undefined)	50*	1	0	-5
N#CC1=C(N)SC(N)=C(C#N)C1c1cccc(O)c1	74*	11	5	-14
NC(=O)CSc1nnc(C2CC2)n1-c1ccccc1	9	11	-6	-11
Cc1c(-n2cc(C(=O)c3ccccc3O)cc(C#N)c2=O)c(=O)n(-c2ccccc2)n1C	57*	-8	-2	6
CCOC(=O)c1c(NC(=S)Nc2ccccc2)sc2c1CCN(CCc1ccccc1)C2	124*[fluorescence artefact?]	-8	-2	10
CN1/C(=C/C=C(/C#N)C(N)=O)C(C)(C)c2ccccc21	47*	-3	2	6

High-throughput results deposited in PubChem by several laboratories.
